Screening data from PubChem.
Rows were chosen to be rich in hits. Some 2.6% of all compounds tested hit in one or more screens of this group.
esBAF inh: SWI/SNF esBAF complex inhibition. reporter increase, % at 12.5 µM. mouse ES cells, Bmi1-luciferase knock-in reporter, 24 h; 100% = twice the neutral-well signal. hit rate 2% among 350,000; in the data active = activation above about 40%; inconclusive = no clear call, values can overlap the other calls;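 also: 0% = median of the plate's neutral control wells and 100% = double that signal; a rise in the Bmi1 reporter signal indicates esBAF inhibition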
SMARCA2 act: increases SMARCA2 function in MMTV reporter cells. MG213 cells, MMTV-luciferase reporter, dexamethasone, overnight. activation, % at 9.1 µM. hit rate 1% among 370,000. AID 652017; in the data active = activation above about 7.8%;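 also: 0% = vehicle wells and 100% = reference activator wells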
ARFGAP1 inhibitor: inhibits rat ARF GTPase activating protein 1; Q62848; Arfgap1-stimulated ARF1 GTP hydrolysis, GDP FP detection; inhibition, % at 16.5 µM; hit rate 0.26% among 360,000; AID 651572;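 active = inhibition above a per-plate limit, mean inhibition of low control wells plus 3 SD, cut at about 25% in these data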;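 also: 0% = DMSO wells with enzyme and 100% = wells lacking Arfgap1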
Target sequence (Q62848 1-136 limits assumed): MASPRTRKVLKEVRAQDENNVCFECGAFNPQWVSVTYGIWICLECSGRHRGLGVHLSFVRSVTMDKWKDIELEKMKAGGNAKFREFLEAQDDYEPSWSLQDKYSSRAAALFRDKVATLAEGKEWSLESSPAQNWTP
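Material – truncated rat Arfgap1 GAP domain · Buffer or medium – HEPES-based buffer, pH 7.5 · Reagent – human ARF1(Δ1-17)-GTP substrate · Dosing – 16.5 µM single point, 1.26% DMSO · Schedule – GTP hydrolysis reaction 2 h at 25 °C · Technique – GDP detection by fluorescence polarization · Benchmarks – No-Arfgap1 wells (100%) versus DMSO full-reaction wells (0%) · Repeats – single replicate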
ASAP1 GAP inh: ASAP1 ArfGAP inhibition; ASAP1-stimulated ARF1 GTP hydrolysis, GDP FP detection; inhibition, % at 16.5 µM; Q9ULH1; AID 624377; hit rate 0.19% among 360,000; in the data active = inhibition above about 25%;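 also: 0% = vehicle with enzyme and substrate and 100% = no enzyme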
Target sequence (Q9ULH1 325-724 limits assumed): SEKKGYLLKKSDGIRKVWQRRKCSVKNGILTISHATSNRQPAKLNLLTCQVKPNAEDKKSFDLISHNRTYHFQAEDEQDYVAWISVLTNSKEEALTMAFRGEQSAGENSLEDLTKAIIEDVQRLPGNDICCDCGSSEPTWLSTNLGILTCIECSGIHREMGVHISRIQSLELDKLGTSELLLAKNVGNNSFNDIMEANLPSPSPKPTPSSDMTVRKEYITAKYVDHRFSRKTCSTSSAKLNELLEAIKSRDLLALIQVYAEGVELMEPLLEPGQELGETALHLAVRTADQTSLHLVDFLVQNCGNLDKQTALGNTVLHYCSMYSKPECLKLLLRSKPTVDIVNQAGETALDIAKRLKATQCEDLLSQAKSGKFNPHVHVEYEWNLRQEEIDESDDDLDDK
Ring1 derepress: esBAF inhibition confirmed by Ring1 de-repression; shares compounds with esBAF inh; mouse ESC E14, Ring1 mRNA RT-qPCR fold change; fold change at 33 µM; 550 tested, under 10 active;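 active = Ring1 gene expression raised more than 2-fold over untreated cells in both replicates at either tested dose; inconclusive = only one replicate above 2-fold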;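 also: Ring1 transcript normalised to actin housekeeping signal by TaqMan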
esBAF Fgf4 qPCR: represses Fgf4 in mouse ESCs, confirming esBAF inhibition. AID 743177. Fgf4 expression fold change at 33 µM. hit rate 4% among 550. mouse ESC E14, Fgf4 mRNA qPCR fold change; active compounds read low. shares compounds with esBAF inh;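 active = Fgf4 expression under 0.8 fold of control in both repeat measurements at one or both tested doses; inconclusive = under 0.8 fold in just a single repeat measurement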;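 also: Fgf4 transcript normalised to actin in duplex TaqMan qPCR; cells exposed to compound for 24 h before lysis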
esBAF Bmi1 qPCR: confirmation of esBAF inhibitors: Bmi1 de-repression in mouse ESCs. AID 743180. shares compounds with esBAF inh. fold change at 33 µM. mouse ESE14 ES cells, Bmi1 mRNA qPCR fold; active compounds read high. 550 tested, under 10 active;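 active = Bmi1 expression fold change above 6 at either tested concentration, seen in replicate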;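 also: higher fold means more Bmi1 de-repression and stronger esBAF inhibition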
A549 cytotox: kills or reduces viability of A549 cells. shares compounds with esBAF inh. A549 cytotoxicity, plate reader. cell viability change % (negative = cytotoxic), % at 25 µM, hits read low. 550 tested, under 10 active; call rule not given here
HepG2 cytotox SP: HepG2 cell cytotoxicity at single point | hit rate 4% among 550 | activity change, negative = inhibition, % at 25 µM | plate reader; active compounds read low | shares compounds with esBAF inh; in the data active = activity change below about -50%
HEK293 cytotox SP: kills or reduces viability of HEK293 cells. shares compounds with esBAF inh. HEK293 cytotoxicity, plate reader. activity change, negative = inhibition, % at 25 µM, hits read low. hit rate 3% among 550. AID 743190; in the data active = activity change below about -38%, passing the limit was not always enough
Starred values were filed as active, the others as inactive; ? = inconclusive; / = no result given.

SMILES	esBAF inh	SMARCA2 act	ARFGAP1 inhibitor	ASAP1 GAP inh	Ring1 derepress	esBAF Fgf4 qPCR	esBAF Bmi1 qPCR	A549 cytotox	HepG2 cytotox SP	HEK293 cytotox SP
C=CCn1c(NCc2ccc(OC)cc2O)nc2ccccc21	61*	6	-4	5	1	0.96	1.8	-5	-68*	-11
Cc1cc(Cl)c(O)c(-n2nc3ccccc3n2)c1	61*	2	0	20	0.94	0.96	1.2	5	-38	4
C[C@H]1CCCCO[C@H](CN(C)S(=O)(=O)c2cn(C)cn2)[C@@H](C)CN([C@@H](C)CO)C(=O)c2cc(NC(=O)c3ccccc3)ccc2O1	1	/	/	/	/	/	/	/	/	/
C[C@H]1CN([C@@H](C)CO)C(=O)c2cc(NC(=O)NC3CCCCC3)ccc2O[C@H]1CN(C)C(=O)NC1CCCCC1	-2	/	/	/	/	/	/	/	/	/
Cc1ccc(S(=O)(=O)N(C)C[C@H]2Oc3ccc(NS(=O)(=O)c4c(C)noc4C)cc3C(=O)N([C@@H](C)CO)C[C@H]2C)cc1	-1	/	/	/	/	/	/	/	/	/
Cc1cc(-c2nnco2)c(C)n1-c1ccccc1	54*	3	11	11	1.1	1	1.5	-17	-22	-19
NC(=O)c1ccc(N=Cc2c(O)ccc3ccccc23)cc1	/	-4	5	11	/	/	/	/	/	/
COc1ccc(NC(=O)O/N=C/c2ccccc2)cc1	53*	4	2	2	1	?	1.7	-9	-34	-9
Cc1cccc(NN=C2c3ccccc3-c3ccccc32)c1	/	0	1	0	/	/	/	/	/	/
Cc1ccc(Cl)cc1-c1cc(C(=O)Nc2ccc(F)cc2)[nH]n1	63*	1	0	1	1.1	0.97	1.7	2	-17	-9
CN(C)C(=O)c1cccc(-c2ccc([C@@H]3[C@H]4CN(S(C)(=O)=O)CCCCN4[C@H]3CO)cc2)c1	6	/	/	/	/	/	/	/	/	/
COc1ccccc1CNC(=O)CSc1ccsc1[N+](=O)[O-]	/	1	0	0	/	/	/	/	/	/
Cc1cc(C)nc(NC(=O)c2ccc(Br)cc2)n1	-1	-3	0	-3	/	/	/	/	/	/
Cc1cc2oc(=O)cc(CN(C)Cc3ccccc3F)c2cc1Cl	64*	-1	11	2	1.3	0.65*	1.5	3	-1	-2
Cc1cc(C)c2nc(-c3ccccc3)ccc2c1	63*	4	-9	-16	0.93	?	1.6	-13	-17	-9
COC(=O)Cc1ccc(OCc2ccc(Cl)nc2)cc1	59*	7	0	12	1.2	0.91	1.8	0	-30	-4
CCC(=O)c1ccc(OCc2ccc(C(=O)OC)o2)c(OC)c1	16	1	-5	0	/	/	/	/	/	/
C[C@@H]1CCCCO[C@H](CN(C)CC2CC2)[C@@H](C)CN([C@@H](C)CO)C(=O)c2cc(NS(=O)(=O)c3ccc(F)cc3)ccc2O1	-1	/	/	/	/	/	/	/	/	/
CO[C@H]1CN(C)C(=O)c2cc(NS(=O)(=O)c3ccccc3)ccc2OC[C@@H](C)N(Cc2cccnc2)C[C@H]1C	-7	/	/	/	/	/	/	/	/	/
CNc1cnc(-c2ccc(F)c(F)c2F)cn1	73*	5	0	-4	1.1	0.96	1.5	-9	-17	-22
C[C@@H]1CN([C@H](C)CO)C(=O)c2cc(-c3ccccc3)cnc2O[C@@H]1CN(C)C(=O)C1CCCCC1	0	/	/	/	/	/	/	/	/	/
CCOC(=O)C1=C(CSc2nc(-c3ccccc3)ccc2C#N)OC(N)=C(C#N)C1c1cccnc1 (stereo not drawn)	73*	7	8	9	1.2	?	1.7	-6	-16	11
Cn1cccc1C(=O)NC1CCCCCC1	64*	4	-3	-7	1.1	0.8	1.5	-14	-49	-19
N/C(=N\OC(=O)CC1CCCCC1)c1ccccn1	82*	6	8	-2	1.4	?	1.6	-1	-24	8
CCC(=O)c1ccc(N2CCCC2)c(F)c1	57*	0	-4	-3	1.1	0.91	1.4	-4	-21	-11
SMILES	esBAF inh	SMARCA2 act	ARFGAP1 inhibitor	ASAP1 GAP inh	Ring1 derepress	esBAF Fgf4 qPCR	esBAF Bmi1 qPCR	A549 cytotox	HepG2 cytotox SP	HEK293 cytotox SP
CN(C)c1ccc(-c2ccc3oc(-c4ccsc4)cc(=O)c3c2)cn1	69*	7	6	8	1.1	0.86	1.1	-22	10	-24
CCN(CC)C(=O)Oc1ccc2c(=O)c(-c3ccc(OC)cc3)coc2c1	61*	0	2	3	1.1	0.83	1.6	-6	2	-6
CC(=O)c1ccc(NC(=O)C2CC(=O)N(Cc3ccccc3)C2)cc1 (stereo not drawn)	56*	5	-5	2	1.4	0.96	1.5	-11	-19	-11
CC(C)(C)c1csc(NC(=O)c2ccncc2)n1	/	-6	5	12	/	/	/	/	/	/
COc1ccc(-c2cnc(C(O)c3ccccc3)[nH]2)cc1 (stereo not drawn)	65*	-1	19	-3	1.3	1	1.3	11	13	-2
Oc1[nH]c2ccccc2c1/C=N/c1nccs1	71*	4	3	0	1.4	1	1.7	0	-40	-11
C[C@H](CO)N1C[C@H](C)[C@@H](CN(C)C(=O)Cc2ccccc2)Oc2ncc(-c3ccc(F)cc3)cc2C1=O	-1	/	/	/	/	/	/	/	/	/
CN(C)c1ccc(N=Cc2nc(-c3ccccc3)oc2OC(=O)c2cccc(Br)c2)cc1	63*	6	9	6	1.4	1	1.5	0	-34	-10
COc1ccc(NC(=O)Nc2ccc3c(c2)C(=O)N([C@@H](C)CO)C[C@H](C)[C@@H](CN(C)Cc2ccc(C(=O)O)cc2)OCCCC[C@@H](C)O3)cc1	-1	/	/	/	/	/	/	/	/	/
CC1CCC(NC(=O)c2nn(C)c(=O)c3ccccc23)CC1 (stereo not drawn)	3	-3	8	-3	/	/	/	/	/	/
Cc1cccc(-n2nnc(C(=O)Nc3ccc(F)cc3)c2N)c1	62*	1	-7	6	0.94	0.84	1.9	-4	-38	-11
O=C1NCCC/C1=N/Nc1cc(F)ccc1F	60*	2	0	3	0.82	0.88	1.3	-12	-55*	-21
C[C@@H]1CN([C@H](C)CO)C(=O)c2cc(NC(=O)NC3CCCCC3)ccc2O[C@@H]1CN(C)Cc1ccc(C(=O)O)cc1	-4	/	/	/	/	/	/	/	/	/
COCC#Cc1ccc2c(c1)O[C@H](CN(C)Cc1ccccc1)[C@@H](C)CN([C@@H](C)CO)S2(=O)=O	-2	/	/	/	/	/	/	/	/	/
Cc1ccc(C(=O)Nc2nc3ccccc3n2CCN2CCCC2)cc1	-5	4	1	2	/	/	/	/	/	/
COc1ccccc1NC(=O)c1oc2ccccc2c1NC(=O)c1cc(OC)c(OC)c(OC)c1	6	2	-13	0	/	/	/	/	/	/
CCC1CCCCN1C(=O)c1ccc2nc(Cc3ccc(OC)cc3)oc2c1 (stereo not drawn)	67*	5	3	1	1	1.2	0.91	7	-11	12
